Assay [1] is described as follows: inhibitors of TNFa-induced NFkB p65 translocation, primary screen, imaging, HUVEC, MLSMR starter and 10KST1 sets (AID 438;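 active = inhibition above 20% together with a positive visual image hit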;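 note: compound added about 3h40 before a 20 min TNFalpha stimulation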;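 for inhibition: signal is the nuclear over cytoplasmic p65 intensity ratio per well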). Conditions: HUVEC TNFa-induced p65 nuclear translocation; cell count: measured here: nuclei count (cytotoxicity indicator), at 2.08 µM; inhibition: at 2 µM, stronger effect = higher value, 0% TNFa-plus-vehicle, 100% no-TNFa wells.
Assay [2] can be described thus: inhibitors of E-selectin induction by TNFa, primary screen, imaging, HUVEC, immunofluorescence, MLSMR starter and 10KST1 sets (AID 487;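 active = visually confirmed hit in the image check and inhibition above 20%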;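 for inhibition: signal is fraction of cell area covered by stained E-selectin grains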;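 for nuclei count: 100% = median nuclei count of all wells on the same plate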). Conditions: HUVEC TNFalpha-induced E-selectin immunofluorescence imaging, at 2 µM; inhibition: stronger effect = higher value; nuclei count: measured here: cell number, toxicity.
Assay [3] can be described thus: DUSP6 inhibitors restoring Erk phosphorylation by chemical complementation, primary imaging in DUSP6-transfected HeLa (AID 609;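 active = compounds giving at least 50% inhibition in the cell-based MKP-3 phosphatase rescue imaging test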;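 for inhibition: phospho-Erk level distribution per well compared with pooled transfected vehicle control wells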). Conditions: HeLa MKP-3 transfected, phospho-Erk imaging KS statistic, at 10 µM, cells stimulated with TPA for 15 min.
Assay [4] has as its target Dual specificity protein phosphatase 6 (Homo sapiens) (UniProt Q16828). Described as above. Conditions: HeLa MKP-3 transfected, phospho-Erk imaging KS statistic; at 10 µM; stronger effect = higher value; cells stimulated with TPA for 15 min.
Assay [5] deals with Voltage-gated potassium channel subunit beta-2 (Rattus norvegicus) (UniProt P62483). Kind of assay: KvBeta enzyme negative modulators, primary screen, biochemical, NADPH fluorescence (AID 622;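 active = fluorescence slope higher than the sample average by over 3 SD, cut at about -0.22 in these data, passing the limit was not always enough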;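 note: slope of raw intensity against log time taken from 70 to 1610 s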). Conditions: recombinant KvBeta, 4-cyanobenzaldehyde reduction, at 10 µM, stronger effect = higher value.
Sequence of Voltage-gated potassium channel subunit beta-2 (Rattus norvegicus) (P62483 whole entry, looked up): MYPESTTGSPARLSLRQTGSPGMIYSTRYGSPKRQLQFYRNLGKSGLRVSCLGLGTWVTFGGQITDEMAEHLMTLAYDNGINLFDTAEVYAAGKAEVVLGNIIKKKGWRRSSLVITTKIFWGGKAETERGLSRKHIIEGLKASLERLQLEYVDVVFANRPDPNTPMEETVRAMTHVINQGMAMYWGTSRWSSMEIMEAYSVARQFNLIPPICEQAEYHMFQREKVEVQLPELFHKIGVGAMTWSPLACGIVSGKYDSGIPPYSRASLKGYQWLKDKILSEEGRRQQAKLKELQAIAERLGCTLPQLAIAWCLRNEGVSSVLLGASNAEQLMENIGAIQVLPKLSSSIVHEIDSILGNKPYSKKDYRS
Assay [6] shares this target. As to the kind of experiment: KvBeta positive modulators, primary screen, biochemical, NADPH fluorescence (AID 623).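 Note: fluorescence intensity change per second fitted from 20 to 320 s.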 The following applies: Recombinant KvBeta, NADPH fluorescence decrease slope, 10 min; at 10 µM; stronger effect = lower value.
Assay [7] deals with Alpha-2C adrenergic receptor (Homo sapiens) (UniProt P18825). As to the kind of experiment: modulators of alpha2C/GIRK thallium flux, primary screen, cell-based, HEK293 alpha2C/GIRK1/2 (AID 624;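 active = fluorescence slope after compound addition differing from the mean of all screened samples at 99.7% confidence, in either direction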;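 note: slope of fluorescence ratio to pre-addition baseline per second over 15 to 24 s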). The following applies: thallium flux BTC fluorescence, at 10 µM, actives lie on both sides.
Sequence of Alpha-2C adrenergic receptor (Homo sapiens) (P18825 whole entry, looked up): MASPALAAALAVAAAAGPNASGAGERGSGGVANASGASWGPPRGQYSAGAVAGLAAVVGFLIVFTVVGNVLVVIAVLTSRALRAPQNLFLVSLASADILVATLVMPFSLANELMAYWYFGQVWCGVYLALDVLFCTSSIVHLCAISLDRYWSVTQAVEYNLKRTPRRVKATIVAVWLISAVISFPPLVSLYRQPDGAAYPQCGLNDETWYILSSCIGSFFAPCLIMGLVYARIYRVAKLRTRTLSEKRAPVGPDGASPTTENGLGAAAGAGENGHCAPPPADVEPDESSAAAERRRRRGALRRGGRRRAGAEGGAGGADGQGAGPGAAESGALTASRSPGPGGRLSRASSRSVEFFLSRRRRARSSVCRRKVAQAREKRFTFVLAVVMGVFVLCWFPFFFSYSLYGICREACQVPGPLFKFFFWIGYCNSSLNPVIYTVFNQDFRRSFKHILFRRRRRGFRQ
Assay [8] in a line: inhibitors of larval lipid processing in zebrafish, primary screen, whole organism, PED6 fluorescence, gall bladder and intestine (AID 686;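 active = a full or partial loss of lipid-probe fluorescence in the fish gall bladder, intestine or both, judged by eye; inactive = no fluorescence loss, or compound toxic to the fish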;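 note: larvae 5 to 7 days old with five fish per well; signal comes from phospholipase A2 cleavage of quenched PED6 carried via bile; overnight exposure to compound and PED6 before scoring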). The following applies: Zebrafish larvae PED6 lipid processing, fluorescence scoring; screened at 20 µM (by protocol). The gist of the method:
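system = live zebrafish larvae aged 5-7 days, whole organism | probe or stimulus = ingested quenched lipid PED6 at 100 nM | doses = 20 µM single dose | timing = overnight exposure | detection = fluorescence microscopy with visual scoring of gall bladder and intestine | read-out = visual per-well fluorescence inhibition score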

Assay [9] is described as follows: inhibitors of Chlamydomonas gravitaxis, primary screen, whole organism, Chlamydomonas reinhardtii, WT vs cilia-less mutant, absorbance, 96-well (AID 463189;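 active = inhibition at or above 50% relative to wild type and mutant plate controls; inactive = inhibition below 50%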;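 note: 0% = wild type cc124 cells in DMSO and 100% = ciliumless bld1 mutant cells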). Conditions: OD600 absorbance, 2 days, at 10 µM, stronger effect = higher value.
[10] abbreviates: measured here: cell density z-score.
Setting [11] is: measured here: nuclear c-Myc green intensity z-score.
Where [12] appears, read: measured here: nuclear pErk red intensity z-score, stronger effect = higher value.

Active and inactive are the calls of the source.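 Rule for the calls, unless noted: active = NADPH fluorescence slope more negative than the mean of all samples by about 3 SD, 99.7% confidence; inactive = the rest.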

Sequence of Dual specificity protein phosphatase 6 (Homo sapiens) (Q16828 whole entry, looked up): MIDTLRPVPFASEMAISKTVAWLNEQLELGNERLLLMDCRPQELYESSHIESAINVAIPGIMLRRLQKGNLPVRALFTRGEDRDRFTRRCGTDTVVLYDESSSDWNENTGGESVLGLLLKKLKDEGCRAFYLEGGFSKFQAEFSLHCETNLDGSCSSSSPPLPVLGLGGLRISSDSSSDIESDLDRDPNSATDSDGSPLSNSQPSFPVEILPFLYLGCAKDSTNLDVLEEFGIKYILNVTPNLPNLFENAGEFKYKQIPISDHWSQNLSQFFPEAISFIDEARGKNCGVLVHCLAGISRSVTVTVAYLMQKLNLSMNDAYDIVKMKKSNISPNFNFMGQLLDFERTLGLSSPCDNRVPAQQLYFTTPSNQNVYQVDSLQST

Usually inhibition stands for the change of the read-out against control, counted positive when it falls. For the compound `CCCOc1ccc(-c2nnc(N)s2)cc1`, in [1], the cell count worked out at 608. Moreover, the inhibition is -13.2% (inactive) in assay [1], -31.6% (inactive) in [2], -4.27% (inactive) in [4] and -0.862% (inactive) in assay [9]. In assay [2], the nuclei count came to 164%. Moreover, the z-score was 0.463 in assay [3] (setting [10]), 0.84 in assay [3] (setting [11]) and -0.902 in assay [3] (setting [12]). In addition, the fluorescence slope in assay [5] is -0.403 (inactive). Besides, in assay [6], the NADPH fluorescence slope is -6.2e-05 (inactive). Besides, the slope in assay [7] was 0.00732 (inactive). Further, the outcome in assay [8] was inactive.

For `Cc1cccc(C)c1OCC(O)CNS(=O)(=O)c1ccccc1C(=O)N1CCOCC1` (configuration not stated), the cell count in assay [1] was 458. For the same compound, the inhibition was 1.5% (inactive) in assay [1], -196% (inactive) in [2], 2.71% (inactive) in assay [4] and -5.56% (inactive) in assay [9]. The compound also showed a nuclei count in assay [2] of 172%. The values for the z-score in assay [3] (setting [10]), in assay [3] (setting [11]) and in assay [3] (setting [12]) were -0.426, 0.519 and 1.28, respectively. Besides, in assay [5], the fluorescence slope was -0.387 (inactive). Also, the NADPH fluorescence slope in [6] is -1.1e-05 (inactive). In addition, in [7], the slope was 0.00603 (inactive). In addition, the result in [8] was inactive.

Consider `CCOc1nc(SC(C(C)=O)C(=O)Nc2ccccc2)nc(N(C)C)n1` (configuration not stated), for which the cell count in assay [1] amounted to 302. Further, the inhibition in [1] is -20.6% (inactive); in [2] it was 10.9% (inactive); in assay [4], 10.5% (inactive); in assay [9], -7.41% (inactive). Moreover, the nuclei count in [2] is 91.5%. In addition, the z-score was 0.486 in assay [3] (setting [10]), -0.655 in assay [3] (setting [11]) and -1.33 in [3] (setting [12]). Also, the fluorescence slope in [5] is -0.456 (inactive). For the same compound, in assay [6], the NADPH fluorescence slope was -9.6e-06 (inactive). Also, the slope in [7] is 0.00845 (inactive). Also, in [8], the compound was classed as inactive.

As to `CCOc1ccc(-c2nnc3sc(-c4ccccc4OC)nn23)cc1`, in [1], the cell count was found to be 613. Besides, the inhibition in assay [1] was -5.4% (inactive); in assay [2], 36% (inactive); in assay [4], -9.66% (inactive); in assay [9], 0.927% (inactive). This compound also showed a nuclei count in [2] of 174%. Further, the z-score in [3] (setting [10]) is -0.391; in assay [3] (setting [11]), 2.01; in assay [3] (setting [12]) it was -1.56. Also, the fluorescence slope in [5] was -0.403 (inactive). Besides, in assay [6], the NADPH fluorescence slope is -0.000132 (inactive). Moreover, the slope in assay [7] is 0.00485 (inactive). Further, the compound was classed as inactive in [8].

On to `CCOC(=O)c1n[nH]c2ccccc12`, for which the cell count in [1] is 354. The inhibition was -6.3% (inactive) in assay [1], -168% (inactive) in assay [2], 6.04% (inactive) in assay [4] and -13% (inactive) in [9]. In assay [2], the nuclei count stood at 110%. In addition, the figures for the z-score in [3] (setting [10]), in assay [3] (setting [11]) and in [3] (setting [12]) were 0.791, -0.274 and -1.01, respectively. For the same compound, the fluorescence slope in [5] was -0.399 (inactive). Besides, in [6], the NADPH fluorescence slope is 1.6e-05 (inactive). The slope in assay [7] is 0.00468 (inactive). Moreover, the outcome in assay [8] was inactive.

With `CCOC(=O)CSc1nc(N(C)C)nc(N(C)C#N)n1`, the cell count in assay [1] stood at 570. For the same compound, the inhibition in assay [1] is -6.8% (inactive); in [2] it was -140% (inactive); in [4], 5.57% (inactive); in assay [9], -9.74% (inactive). This compound displayed a nuclei count in assay [2] of 113%. For the same compound, the z-score in assay [3] (setting [10]) is 0.476; in assay [3] (setting [11]) it was -0.876; in [3] (setting [12]), -1.19. Moreover, the fluorescence slope in [5] was -0.478 (inactive). The NADPH fluorescence slope in assay [6] is -0.00031 (inactive). Also, the slope in assay [7] was 0.00712 (inactive). Also, the compound was classed as inactive in assay [8].

As for `CC(C)OC(=O)C(C#N)c1nc2ccccc2nc1N1CCN(Cc2ccc3c(c2)OCO3)CC1` (configuration not stated), the cell count in [1] was found to be 351. Also, the inhibition was -4.7% (inactive) in assay [1], -35.2% (inactive) in assay [2], 3.5% (inactive) in [4] and 17% (inactive) in [9]. Besides, in assay [2], the nuclei count is 129%. Moreover, the z-score is -0.0424 in [3] (setting [10]), 0.237 in assay [3] (setting [11]) and -0.926 in assay [3] (setting [12]). Moreover, in assay [5], the fluorescence slope is -0.459 (inactive). Besides, in [6], the NADPH fluorescence slope was -0.000113 (inactive). The slope in assay [7] is 0.00323 (inactive). The result in assay [8] was inactive.

Regarding `COc1ccc(-c2cc(=O)[nH]c(=O)[nH]2)cc1`, in [1], the cell count was 636. Moreover, the inhibition in [1] is -16% (inactive); in assay [2], -269% (inactive); in assay [4], 3.66% (inactive); in assay [9] it was -6.46% (inactive). In assay [2], the nuclei count was found to be 186%. Also, the z-score in assay [3] (setting [10]) was -0.456; in assay [3] (setting [11]) it was 0.584; in assay [3] (setting [12]), 0.91. For the same compound, the fluorescence slope in assay [5] is -0.466 (inactive). The NADPH fluorescence slope in assay [6] was -0.000273 (inactive). The slope in [7] was 0.00552 (inactive). The call in assay [8] was inactive.

Regarding `Cc1cccn2c(=O)c3cc(C#N)c(=N)n(Cc4ccncc4)c3nc12`, the cell count in assay [1] amounted to 604. Moreover, the inhibition in [1] is -18.3% (inactive); in assay [2], -96.5% (inactive); in assay [4] it was -4.27% (inactive); in [9], -9.33% (inactive). This compound came in with a nuclei count in [2] of 165%. Moreover, the z-score was 0.463 in assay [3] (setting [10]), -1.24 in [3] (setting [11]) and 0.303 in assay [3] (setting [12]). Besides, the fluorescence slope in [5] is -0.479 (inactive). Moreover, the NADPH fluorescence slope in [6] was -4.2e-05 (inactive). Moreover, the slope in assay [7] was 0.00367 (inactive). The compound was called inactive in assay [8].

With `COc1ccc(CCNc2nc3c(c(=O)n(C)c(=O)n3C)n2C)cc1OC`, the cell count in assay [1] came out at 604. Also, the inhibition was -9.9% (inactive) in assay [1], -63.1% (inactive) in assay [2], -4.27% (inactive) in assay [4] and -4.62% (inactive) in assay [9]. Moreover, the nuclei count in assay [2] was 146%. In addition, the z-score is 1.46 in [3] (setting [10]), -0.0832 in assay [3] (setting [11]) and 0.95 in assay [3] (setting [12]). The fluorescence slope in assay [5] was -0.425 (inactive). Also, the NADPH fluorescence slope in assay [6] is -6e-05 (inactive). In addition, the slope in [7] is 0.00693 (inactive). In addition, in assay [8], the outcome was inactive.

With `CNC(=O)c1cc2ccccc2o1`, the cell count in [1] came out at 323. Besides, the inhibition in assay [1] is -23.3% (inactive); in assay [2] it was -72.9% (inactive); in assay [4], -5.26% (inactive); in assay [9], 32% (inactive). The compound further yielded a nuclei count in [2] of 132%. The z-score in assay [3] (setting [10]) is -1.3; in [3] (setting [11]), -0.443; in [3] (setting [12]), -1.56. The fluorescence slope in [5] is -0.428 (inactive). Further, the NADPH fluorescence slope in [6] is -4.2e-05 (inactive). Besides, the slope in [7] is 0.00621 (inactive). For the same compound, in [8], the result was inactive.

As for `Cc1cc(C)c2nc(SCCC#N)nc(C)c2c1`, the cell count in [1] was 635. The inhibition in [1] was -4.4% (inactive); in assay [2], 9.3% (inactive); in assay [4], -2.91% (inactive); in [9], 4.11% (inactive). In assay [2], this compound displayed a nuclei count of 157%. Besides, the figures for the z-score in [3] (setting [10]), in assay [3] (setting [11]) and in [3] (setting [12]) were 0.288, -0.415 and 1, respectively. In addition, in assay [5], the fluorescence slope is -0.508 (inactive). Moreover, the NADPH fluorescence slope in assay [6] is -6.6e-05 (inactive). Moreover, the slope in assay [7] is 0.00476 (inactive). Also, the call in [8] was inactive.

With `COc1ccc(C2=Nn3c(nnc3-c3ccccn3)SC2)cc1`, the cell count in [1] worked out at 635. For the same compound, the inhibition is -4.7% (inactive) in [1], -43.3% (inactive) in assay [2], -4.27% (inactive) in [4] and 2.53% (inactive) in [9]. Moreover, the nuclei count in assay [2] was determined as 169%. Also, the z-score in assay [3] (setting [10]) is 0.562; in [3] (setting [11]) it was 0.488; in assay [3] (setting [12]), -0.686. In addition, in assay [5], the fluorescence slope was -0.427 (inactive). The NADPH fluorescence slope in assay [6] was -0.00018 (inactive). Moreover, the slope in assay [7] was 0.0069 (inactive). The result in [8] was inactive.

`Cc1ccc(C#N)c(SCc2cc3c(cc2Cl)OCO3)n1`: the cell count in assay [1] worked out at 538. The inhibition in [1] is -31.1% (inactive); in assay [2], -76.1% (inactive); in assay [4], -2.47% (inactive); in assay [9], 28.8% (inactive). In addition, in [2], the nuclei count worked out at 159%. In addition, the z-score is -0.24 in assay [3] (setting [10]), -0.891 in assay [3] (setting [11]) and -0.243 in [3] (setting [12]). In assay [5], the fluorescence slope is -0.515 (inactive). Moreover, in [6], the NADPH fluorescence slope is -6.3e-05 (inactive). Also, the slope in assay [7] is 0.00686 (inactive). Further, the compound was classed as inactive in assay [8].

Values taken from PubChem BioAssay.
